Reference: ChEMBL document CHEMBL1133771, “Synthesis and pharmacological evaluation of new pyrazolidine-3, 5-diones as AT(1) angiotensin II receptor antagonists” (J Med Chem, 2000)

Legend:
[1] = target: T1, Type-1 angiotensin II receptor (Homo sapiens, UniProt P30556); test: Binding affinity against AT1 in human hepatoma cell line, PLC-PRF-5
T1 sequence (P30556 whole entry): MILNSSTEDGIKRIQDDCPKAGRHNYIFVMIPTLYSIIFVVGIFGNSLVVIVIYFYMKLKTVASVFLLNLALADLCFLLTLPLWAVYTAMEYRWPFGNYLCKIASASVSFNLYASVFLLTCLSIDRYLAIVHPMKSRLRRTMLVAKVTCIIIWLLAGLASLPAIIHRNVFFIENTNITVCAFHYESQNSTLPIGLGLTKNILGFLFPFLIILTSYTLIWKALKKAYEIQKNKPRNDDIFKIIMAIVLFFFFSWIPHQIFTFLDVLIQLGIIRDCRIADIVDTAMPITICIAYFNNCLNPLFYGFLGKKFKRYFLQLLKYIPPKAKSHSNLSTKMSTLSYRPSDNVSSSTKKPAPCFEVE
Procedure, shortened: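 Crude membranes from PLC-PRF human hepatoma cells were prepared by lysis in ice-cold Tris/HCl 50 mM, MgCl2 2 mM, pH 7.4, then spun at 30000g. 100 µg protein was incubated 1 h at 25 °C with 3 nM [3H]AII. Nonspecific binding was taken with 1 µM losartan. Compounds were tested at 10-10–10-5 M, with filtration and scintillation counting.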

[2] = (§1) In vitro antagonist activity, Inhibition of angiotensin II (50 nM) mediated increase in cytosolic [Ca2+] conc. in PLC-PRF-5 cells; type: functional, cell-based; conditions: Homo sapiens
Procedure, shortened: (§2)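 PLC-PRF-5 cells were preincubated with compound, then stimulated with 50 nM angiotensin II. The rise in intracellular cytosolic Ca2+ concentration was measured, and inhibition of that rise is given as IC50.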

Angiotensin II receptor = target: T2, Angiotensin II receptor (Homo sapiens, UniProt P30556+P50052); test: as §1; type: functional, cell-based; procedure, shortened: as §2
T2 sequence (P30556 whole entry): T1 sequence (P30556 whole entry)
T2 sequence (P50052 whole entry): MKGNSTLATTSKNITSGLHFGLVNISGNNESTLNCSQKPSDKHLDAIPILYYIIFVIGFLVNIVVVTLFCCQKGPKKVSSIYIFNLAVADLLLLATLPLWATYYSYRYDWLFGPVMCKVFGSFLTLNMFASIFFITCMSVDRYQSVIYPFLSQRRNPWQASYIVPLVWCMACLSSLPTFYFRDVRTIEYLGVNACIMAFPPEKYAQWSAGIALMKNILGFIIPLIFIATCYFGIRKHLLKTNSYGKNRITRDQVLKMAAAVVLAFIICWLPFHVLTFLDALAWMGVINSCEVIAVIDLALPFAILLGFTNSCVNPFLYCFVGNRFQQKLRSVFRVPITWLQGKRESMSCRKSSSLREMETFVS

Row | SMILES | Ki [1] [nM] | IC50 [2] [nM] | IC50 (Angiotensin II receptor) [nM]
1 | CCCCN1C(=O)C(C)(CCCC)C(=O)N1Cc1ccc(-c2ccccc2S(=O)(=O)NC(=O)c2ccccc2)cc1 (configuration not stated) | 32 | 33 | –
2 | CCCCN1C(=O)C2(CCCC2)C(=O)N1Cc1ccc(-c2ccccc2-c2nn[nH]n2)cc1 | 25 | – | 22
3 | CCCCN1C(=O)C2(CCCC2)C(=O)N1Cc1ccc(-c2ccccc2S(=O)(=O)NC(=O)NC2CCCCC2)cc1 | 32 | – | 38
4 | O=C1N(Cc2ccccc2)N(Cc2ccc(-c3ccccc3-c3nn[nH]n3)cc2)C(=O)C12CCCC2 | 402 | – | –
5 | CCCCN1C(=O)C2(CCCC2)C(=O)N1Cc1ccc(-c2ccccc2S(=O)(=O)NC(C)(C)C)cc1 | > 10000 | – | –
6 | CCCCN1C(=O)C(C)(C)C(=O)N1Cc1ccc(-c2ccccc2S(=O)(=O)NC(=O)c2ccccc2)cc1 | 42 | – | 26
7 | O=C1N(Cc2ccc(-c3ccccc3-c3nn[nH]n3)cc2)N(c2ccccc2)C(=O)C12CCCC2 | – | – | 89
8 | CCCCCN1C(=O)C2(CCCC2)C(=O)N1Cc1ccc(-c2ccccc2S(=O)(=O)NC(=O)c2ccccc2)cc1 | 25 | – | 28
9 | CCCCN1C(=O)C2(CCCC2)C(=O)N1Cc1ccc(-c2ccccc2)cc1 | > 10000 | – | –
10 | CCCCC(=O)NS(=O)(=O)c1ccccc1-c1ccc(CN2C(=O)C3(CCCC3)C(=O)N2CCCC)cc1 | 13 | – | 15
11 | CCCCN1C(=O)C2(CCCC2)C(=O)N1Cc1ccc(-c2ccccc2C(=O)O)cc1 | 3160 | – | –
12 | CCCCN1C(=O)C2(CCCC2)C(=O)N1Cc1ccc(-c2ccccc2S(=O)(=O)NC(=O)c2ccccc2)cc1 | 10 | – | 12
13 | CCCN1C(=O)C2(CCCC2)C(=O)N1Cc1ccc(-c2ccccc2S(=O)(=O)NC(=O)c2ccccc2)cc1 | 40 | – | 52

The next lines start with the values.

Row | Ki [1] [nM] | IC50 [2] [nM] | IC50 (Angiotensin II receptor) [nM] | SMILES
14 | > 10000 | – | – | CCCCN1C(=O)C2(CCCC2)C(=O)N1Cc1ccc(-c2ccccc2C#N)cc1
15 | 398 | – | – | CCCCN1C(=O)C2(CCCC2)C(=O)N1Cc1ccc(NC(=O)c2ccccc2C(=O)O)cc1
16 | 2000 | – | – | CCCCN1C(=O)C2(CCCC2)C(=O)N1Cc1ccc(C(=O)Nc2ccccc2C(=O)O)cc1
17 | > 10000 | – | – | CCCCN1C(=O)C2(CCCC2)C(=O)N1Cc1ccc(-c2ccccc2S(N)(=O)=O)cc1
18 | 381 | – | – | Cc1ccc(N2C(=O)C3(CCCC3)C(=O)N2Cc2ccc(-c3ccccc3-c3nn[nH]n3)cc2)cc1
19 | > 10000 | – | – | CCCCN1C(=O)C2(CCCC2)C(=O)N1Cc1ccc(C(=O)Nc2cccc(C(=O)O)c2)cc1
